These results are taken from ChEMBL document CHEMBL2346497, “Synthesis of novel cognition enhancers with pyrazolo[5,1-c][1,2,4]benzotriazine core acting at γ-aminobutyric acid type A (GABA(A)) receptor” (Bioorg Med Chem, 2013).

In assay [1] the test system is Rattus norvegicus. As to the kind of experiment: Procognitive effect in Harlan Wistar rat assessed as decrease in exploring time of unfamiliar rat during social investigatory behaviour at 1 to 10 mg/kg, po administered 30 mins prior to testing measured for 5 mins by social learning test relative to control. The assay is classed as functional, organism-based.
The target in assay [2] is GABA A receptor alpha-2/beta-2/gamma-2 (Homo sapiens) (UniProt P47870+P18507+P47869). As to the kind of experiment: Displacement of [3H]Ro15-1788 from recombinant GABA-A alpha2beta2gamma2 receptor benzodiazepine binding site (unknown origin) at 10 uM after 1 hr relative to control. The assay is classed as protein-complex assay. The gist of the method: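 Membranes came from clonal mammalian cell lines expressing α1β2γ2, α2β2γ2 or α5β3γ2 receptors, grown in MEM/EBSS with 10% FCS at 37 °C. Membranes were resuspended in 10 mM potassium phosphate, pH 7.4, with 100 mM KCl. Assays used 1–2 nM [3H]Ro15-1788 and test compound from 10^-9 to 10^-5 M, at least six concentrations. Diazepam at 10^-5 M defined nonspecific binding. Incubation ran 1 h at 4 °C. Single-point % inhibition was measured at 10 µM, and Ki by curve fitting; n = 5, in duplicate.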
In general terms: Loss of bound radioactivity is the signal in a displacement assay; it reports binding, not function.

Assay [3] relates to Rattus norvegicus. As to the kind of experiment: Procognitive effect in Harlan Wistar rat assessed as exploring time of familiar rat during social investigatory behaviour at 10 mg/kg, po administered 30 mins prior to testing measured for 5 mins by social learning test (reference value: 27.6 secs). The class given is functional.
Assay [4] relates to Mus musculus. Nature of the assay: Anticonvulsant activity in CD1 albino mouse assessed as protection against pentylenetetrazole-induced convulsions at 10 mg/kg, po administered 30 mins prior to pentylenetetrazole challenge measured over 30 mins (reference value: 7.1%). The assay is classed as functional.
The nature of assay [5]: Displacement of [3H]Ro15-1788 from GABA-A receptor benzodiazepine binding site in bovine cerebral cortex membranes after 1 hr. The class given is cell membranes, Bos taurus, Membrane.
The subject of assay [6] is Rattus norvegicus. As to the kind of experiment: Induction of acetylcholine release in Harlan Wistar rat parietal cortex at 10 mg/kg, ip measured within 120 mins by microdialysis method. Also noted: dose 10 mg/kg. The class given is functional, organism-based. The gist of the method: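 Microdialysis in the parietal cortex of male Wistar rats, with a horizontal tube implanted at AP 0.5 mm and H 2.3 mm from bregma. One day after surgery the tube was perfused with Ringer containing physostigmine. After a 1 h settling period, 20-min fractions were collected into HCl. Drug was given ip in 1% CMC at time 0. ACh was measured by HPLC with electrochemical detection, n = 6 rats.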

Assay [7] has as its system Mus musculus. Nature of the assay: Antiamnesic activity in CD1 albino mouse assessed as reversal of scopolamine-induced amnesia at 1 mg/kg, po administered 30 mins prior to scopolamine challenge measured after 24 hrs by passive avoidance test. The class given is functional, organism-based. Also noted: dose 1 mg/kg. The gist of the method: (§1)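 Step-through passive avoidance in male CD-1 mice (22–24 g). Test drugs were given po, suspended in 1% carboxymethylcellulose at 10 ml/kg, 30 min before the training session. For the antiamnesic arm, scopolamine 1.5 mg/kg was injected immediately after punishment. Retention latency was compared with CMC-treated controls, n = 10–12 mice per group.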

Assay [8] concerns Mus musculus. Nature of the assay: Cognitive enhancing effect in CD1 albino mouse assessed as increase in retention latency at 1 to 10 mg/kg, po administered 30 mins prior to testing measured after 24 hrs by passive avoidance test relative to control. The class given is functional, organism-based. The procedure, abridged: as §1

Broadly, the inhibition is the drop in the measured response relative to a control, in per cent. A word on the Ki: it is a measure of affinity in units of concentration, obtained from inhibition or displacement. Read a high Ki as lower affinity.

SMILES strings stand for the structures. The source made the active and inactive calls. The rule behind the calls is not given here.

As to `Cc1cnn2c1n[n+]([O-])c1ccc(OCc3ccncc3)cc12`, the result in the assay on Rattus norvegicus [1] and with Rattus norvegicus [6] was inactive. Besides, the inhibition in assay [2] was determined as 5%. The Time in the assay with Rattus norvegicus [3] stood at 41.4 s. In the assay on Mus musculus [4], the Activity is given as 0%. For the same compound, the Ki in assay [5] came to 24.1 nM. Also, the outcome in the assay with Mus musculus [7] and in the assay with Mus musculus [8] was Active.
